Experimental data of several laboratories.
Each line is one published result; the experiments were not run side by side.
Organism: Pichia kudriavzevii
Read-out: microbial growth

CCCCCCCCCCN1CCNCC1 — MIC (broth dilution; ATCC6258; 48 h): 7.8 µg/mL
C[C@@H]1[C@H](O)[C@@H](C)/C=C/C=C/C=C/C=C/C=C/C=C/C=C/[C@H](O[C@@H]2O[C@H](C)[C@@H](O)[C@H](N)[C@@H]2O)C[C@@H]2O[C@](O)(C[C@@H](O)C[C@@H](O)[C@H](O)CC[C@@H](O)C[C@@H](O)CC(=O)O[C@H]1C)C[C@H](O)[C@H]2C(=O)O — MIC (ATCC6258): 1.35 µM
C[C@@H]1[C@H](O)[C@@H](C)/C=C/C=C/C=C/C=C/C=C/C=C/C=C/[C@H](O[C@@H]2O[C@H](C)[C@@H](O)[C@H](N)[C@@H]2O)C[C@@H]2O[C@](O)(C[C@@H](O)C[C@@H](O)[C@H](O)CC[C@@H](O)C[C@@H](O)CC(=O)O[C@H]1C)C[C@H](O)[C@H]2C(=O)O — MIC (broth dilution; ATCC6258): 0.5 µg/mL
CCCCCCOc1c(OC)cc(NC(C)CCCN)c2nc(C(C)(C)C)cc(C)c12 (stereo not drawn) — MIC (ATCC6258): 5 µg/mL
CCCCCCCCCCCCCCN1CCNCC1 — MIC (broth dilution; ATCC6258; 48 h): 0.975 µg/mL
C=C(C)[C@@H]1CC[C@]2(C)CC[C@]3(C)[C@H](CC[C@@H]4[C@@]5(C)CCC(=O)C(C)(C)[C@@H]5CC[C@]43C)[C@@H]12 — MIC (broth dilution; ATCC6258; 48 h): 500 µg/mL
C[C@@H]1[C@H](O)[C@@H](C)/C=C/C=C/C=C/C=C/C=C/C=C/C=C/[C@H](O[C@@H]2O[C@H](C)[C@@H](O)[C@H](N)[C@@H]2O)C[C@@H]2O[C@](O)(C[C@@H](O)C[C@@H](O)[C@H](O)CC[C@@H](O)C[C@@H](O)CC(=O)O[C@H]1C)C[C@H](O)[C@H]2C(=O)O — MIC: 0.5 µM
OC(Cn1cncn1)(Cn1cncn1)c1ccc(F)cc1F — MIC (broth dilution; ATCC6258; 48 h): 50 µg/mL
CCCCCCCOc1c(OC)cc(NC(C)CCCNC(=O)C(N)C(C)CC)c2nc(C(C)(C)C)ccc12 (stereo not drawn) — MIC (ATCC6258): 10 µg/mL
CCCCCCCCCCCN1CCNCC1 — MIC (broth dilution; ATCC6258; 48 h): 7.8 µg/mL
C=C(C)[C@@H]1CC[C@]2(C(=O)O)CC[C@]3(C)[C@H](CC[C@@H]4[C@@]5(C)CC[C@H](O)C(C)(C)[C@@H]5CC[C@]43C)[C@@H]12 — MIC (broth dilution; ATCC6258; 48 h): 250 µg/mL
CCCCCOc1c(OC)cc(NC(C)CCCNC(=O)C(N)Cc2cc3ccccc3[nH]2)c2nc(C(C)(C)C)ccc12 (stereo not drawn) — MIC (ATCC6258): 10 µg/mL
